The values below come from ChEMBL document CHEMBL1140454, “Conformationally constrained analogues of 2-arachidonoylglycerol” (Bioorg Med Chem Lett, 2007).

For test [1], the target named is T1, Fatty-acid amide hydrolase 1 (Rattus norvegicus) (UniProt P97612).
T1 sequence (whole entry): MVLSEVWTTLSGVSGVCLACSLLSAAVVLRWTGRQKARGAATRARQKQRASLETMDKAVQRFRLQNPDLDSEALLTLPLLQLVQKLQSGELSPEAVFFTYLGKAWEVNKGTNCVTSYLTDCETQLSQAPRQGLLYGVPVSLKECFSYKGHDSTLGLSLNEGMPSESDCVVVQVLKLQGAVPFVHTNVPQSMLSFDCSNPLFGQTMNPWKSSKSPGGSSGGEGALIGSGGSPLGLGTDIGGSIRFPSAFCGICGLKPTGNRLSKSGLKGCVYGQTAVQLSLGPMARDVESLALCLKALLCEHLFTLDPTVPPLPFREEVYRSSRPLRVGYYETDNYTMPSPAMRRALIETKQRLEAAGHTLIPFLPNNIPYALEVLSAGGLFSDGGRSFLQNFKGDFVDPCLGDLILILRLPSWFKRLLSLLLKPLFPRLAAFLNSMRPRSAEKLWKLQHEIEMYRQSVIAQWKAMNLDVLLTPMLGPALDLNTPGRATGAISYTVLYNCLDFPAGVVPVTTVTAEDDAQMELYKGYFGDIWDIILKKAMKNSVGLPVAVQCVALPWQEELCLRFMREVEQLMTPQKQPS
Kind of test: Activity of partially purified Sprague-Dawley rat FAAH assessed as substrate hydrolysis.

The target of test [2] is T2, Monoglyceride lipase (Rattus norvegicus) (UniProt Q8R431).
T2 sequence (whole entry): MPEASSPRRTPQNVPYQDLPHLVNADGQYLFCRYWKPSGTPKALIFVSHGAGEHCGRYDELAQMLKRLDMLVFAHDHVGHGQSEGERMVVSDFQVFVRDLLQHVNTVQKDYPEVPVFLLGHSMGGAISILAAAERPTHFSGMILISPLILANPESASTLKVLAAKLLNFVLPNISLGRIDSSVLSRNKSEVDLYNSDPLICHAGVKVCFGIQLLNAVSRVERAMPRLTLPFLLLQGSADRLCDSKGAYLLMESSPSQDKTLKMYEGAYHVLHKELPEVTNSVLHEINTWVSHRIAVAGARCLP
As to the kind of experiment: Activity of partially purified Sprague-Dawley rat MGL assessed as substrate hydrolysis.

The target in a further test is Cannabinoid receptor 2 (Mus musculus, UniProt P47936). Kind of test: Displacement of [3H]CP-55940 from mouse spleen CB2 receptor. Type of test: tissue-based. The method, boiled down: (§1)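 Competition-equilibrium binding against [3H]CP55940, using rat brain membranes for CB1 and mouse spleen membranes for CB2. Some CB1 runs used membranes pretreated with PMSF. IC50 came from nonlinear regression and Ki was calculated from IC50. Points were run in duplicate, with values from single experiments.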
Sequence of Cannabinoid receptor 2 (P47936 whole entry): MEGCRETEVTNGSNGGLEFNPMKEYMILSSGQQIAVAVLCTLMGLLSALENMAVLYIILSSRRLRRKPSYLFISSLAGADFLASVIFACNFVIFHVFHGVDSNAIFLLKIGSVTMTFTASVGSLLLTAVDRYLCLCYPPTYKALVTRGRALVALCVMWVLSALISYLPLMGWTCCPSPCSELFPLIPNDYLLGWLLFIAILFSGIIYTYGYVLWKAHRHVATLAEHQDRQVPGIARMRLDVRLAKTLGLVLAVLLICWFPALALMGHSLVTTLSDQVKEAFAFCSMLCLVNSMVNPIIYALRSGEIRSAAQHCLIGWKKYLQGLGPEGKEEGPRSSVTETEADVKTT
(In general: Loss of bound radioactivity is the signal in a displacement assay; it reports binding, not function.)

The next test addresses Cannabinoid receptor 1 (Rattus norvegicus, UniProt P20272). As to the kind of experiment: Displacement of [3H]CP-55940 from rat brain CB1 receptor. The method, boiled down:
as §1

A word on the Ki: it is a measure of affinity in units of concentration, obtained from inhibition or displacement. A low value points to tighter binding.

Sequence of Cannabinoid receptor 1 (P20272 whole entry): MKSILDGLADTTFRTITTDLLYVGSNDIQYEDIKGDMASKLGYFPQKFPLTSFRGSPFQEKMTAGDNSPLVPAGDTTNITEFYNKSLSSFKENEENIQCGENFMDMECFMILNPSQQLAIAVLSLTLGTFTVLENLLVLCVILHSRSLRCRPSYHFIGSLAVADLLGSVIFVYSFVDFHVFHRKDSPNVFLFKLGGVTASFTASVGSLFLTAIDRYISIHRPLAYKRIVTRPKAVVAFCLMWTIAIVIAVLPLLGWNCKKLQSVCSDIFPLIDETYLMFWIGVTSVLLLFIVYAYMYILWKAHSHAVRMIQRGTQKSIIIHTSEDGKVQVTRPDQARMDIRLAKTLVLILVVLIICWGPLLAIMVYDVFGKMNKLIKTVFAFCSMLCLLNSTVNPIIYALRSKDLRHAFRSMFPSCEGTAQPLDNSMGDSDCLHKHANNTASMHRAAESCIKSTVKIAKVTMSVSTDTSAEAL

Consider `CCCCC/C=C\C/C=C\C/C=C\C/C=C\CCCC(=O)OC(CO)CO`, for which the hydrolysis turned out to be 100% in test [1] and 74% in test [2].

Turning to `CCCCC/C=C\C/C=C\C/C=C\C/C=C\CCCC(=O)O[C@@H]1[C@H](O)CCC[C@@H]1O`, the hydrolysis in test [1] and in test [2] was 2% in each case.

For the compound `CCCCC/C=C\C/C=C\C/C=C\C/C=C\CCCC(=O)O[C@H]1[C@H](O)CCC[C@@H]1O`, the hydrolysis in test [1] is 78%; in test [2], 19%.

Take `CCCCC/C=C\C/C=C\C/C=C\C/C=C\CCCC(=O)OC1C(O)CCCC1O` (racemic): the hydrolysis was found to be 100% in test [1] and 1% in test [2].

`CCCCC/C=C\C/C=C\C/C=C\C/C=C\CCCC(=O)OC1C(=O)CCCC1O` (racemic; form 1) [listing 1 of 2 here] gave a Ki at Cannabinoid receptor 2 of 410 nM.

Turning to `CCCCC/C=C\C/C=C\C/C=C\C/C=C\CCCC(=O)OC1C(=O)CCCC1O` (racemic; form 1) [listing 2 of 2 here], the hydrolysis was 91% in test [1] and 48% in test [2].

For the compound `CCCCC/C=C\C/C=C\C/C=C\C/C=C\CCCC(=O)OC1C(=O)CCCC1O` (racemic; form 2), the hydrolysis in test [1] stood at 100%; in test [2], 8%.

Consider `CCCCC/C=C\C/C=C\C/C=C\C/C=C\CCCC(=O)OC1C(O)CCCC1O` (single isomer, unassigned; (+)) [listing 1 of 2 here], for which the Ki on Cannabinoid receptor 1 is 360 nM; at Cannabinoid receptor 2, 370 nM.

As for `CCCCC/C=C\C/C=C\C/C=C\C/C=C\CCCC(=O)OC1C(O)CCCC1O` (single isomer, unassigned; (+)) [listing 2 of 2 here], the hydrolysis turned out to be 88% in test [1] and 10% in test [2].

Consider `CCCCC/C=C\C/C=C\C/C=C\C/C=C\CCCC(=O)OC1C(O)CCCC1O` (single isomer, unassigned; (-)) [listing 1 of 2 here], for which the figures for the inhibition constant Ki at Cannabinoid receptor 1 and at Cannabinoid receptor 2 were 770 nM and 1200 nM, respectively.

As for `CCCCC/C=C\C/C=C\C/C=C\C/C=C\CCCC(=O)OC1C(O)CCCC1O` (single isomer, unassigned; (-)) [listing 2 of 2 here], the hydrolysis turned out to be 88% in test [1] and 13% in test [2].
